Test results from ChEMBL document CHEMBL4196006, “Aryl thiosemicarbazones for the treatment of trypanosomatidic infections” (Eur J Med Chem, 2018).
pEC50: −log10 of the molar value. The source made the active and inactive calls. The calls are words filed in the database; no cut-off is given here.

What was measured:
[1] = target: T1, Pteridine reductase, putative (Trypanosoma brucei) (UniProt Q581W1); assay: Inhibition of Trypanosoma brucei PTR1 at 50 uM using H2B as substrate in presence of NADPH by photometric analysis relative to control
T1 sequence (whole entry): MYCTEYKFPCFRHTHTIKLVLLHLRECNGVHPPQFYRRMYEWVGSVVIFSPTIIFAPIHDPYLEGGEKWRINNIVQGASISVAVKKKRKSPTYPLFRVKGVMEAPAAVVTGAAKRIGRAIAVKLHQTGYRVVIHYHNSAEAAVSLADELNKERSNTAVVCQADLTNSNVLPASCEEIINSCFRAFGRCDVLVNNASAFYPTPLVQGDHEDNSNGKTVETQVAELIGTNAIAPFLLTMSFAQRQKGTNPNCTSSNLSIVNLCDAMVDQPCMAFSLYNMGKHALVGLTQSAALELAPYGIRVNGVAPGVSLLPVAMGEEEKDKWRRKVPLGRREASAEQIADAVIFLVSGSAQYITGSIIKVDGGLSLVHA

[2] = Cytotoxicity against human A549 cells assessed as growth inhibition at 10 uM after 48 hrs by CellTiter-Glo assay relative to control; values are per cent of control; settings: A549 cells
Aurora kinase B = Aurora kinase B (Homo sapiens, UniProt Q96GD4); assay: Inhibition of recombinant full-length human aurora B kinase expressed in baculovirus system at 10 uM using MBP as substrate incubated for 45 mins by ADP-glo kinase assay; settings: probe MBP
How it was run: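 Aurora B activity measured as ADP formation via coupled luciferase ADP-Glo luminescence; single-point at 10 μM, triplicate.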

Trypanosoma brucei [3] = assay: Potentiation of methotrexate-induced antitrypanosomal activity against Trypanosoma brucei Lister 427 bloodstream form at 10 uM after 72 hrs by resazurin dye-based assay relative to control; type: functional
[4] = target: T2, Pteridine reductase 1 (Leishmania major) (UniProt Q01782); assay: Inhibition of Leishmania major PTR1 at 50 uM using H2B as substrate in presence of NADPH by photometric analysis relative to control
T2 sequence (whole entry): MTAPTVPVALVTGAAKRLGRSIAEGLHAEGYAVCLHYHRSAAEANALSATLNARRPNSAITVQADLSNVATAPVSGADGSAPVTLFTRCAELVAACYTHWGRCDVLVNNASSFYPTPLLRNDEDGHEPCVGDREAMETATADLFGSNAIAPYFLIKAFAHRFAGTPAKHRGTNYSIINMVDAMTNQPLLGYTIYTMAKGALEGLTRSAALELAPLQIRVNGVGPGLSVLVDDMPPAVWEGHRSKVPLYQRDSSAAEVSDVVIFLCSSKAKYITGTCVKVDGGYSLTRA

[5] = Cytotoxicity against human U2OS cells assessed as viable cells at 50 uM after 72 hrs by MTT assay relative to control; type: cell-based; settings: read-out: Activity
Trypanosoma brucei [6] = assay: Antitrypanosomal activity against Trypanosoma brucei Lister 427 bloodstream form after 72 hrs by SYBR Green assay; type: functional, organism-based; settings: Lister 427, 72 h
[7] = Cytotoxicity against human WI38 cells assessed as growth inhibition at 10 uM after 48 hrs by CellTiter-Glo assay relative to control; values are per cent of control; settings: WI38 cells
[8] = Cytotoxicity against human THP1 cells assessed as viable cells at 100 uM after 72 hrs by MTT assay relative to control; type: cell-based, THP-1; settings: read-out: Activity
How it was run: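 THP-1-derived macrophages exposed to compounds for 72 h, tested at 100 μM or in dose-response; viability read by MTT colorimetric assay.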

Trypanosoma cruzi [9] = assay: Antitrypanosomal activity against Trypanosoma cruzi amastigote form infected in human U2OS cells assessed as parasite growth inhibition at 50 uM after 72 hrs relative to control; type: functional; settings: for inhibition of growth at 50 µM: read-out: GI
How it was run: (§1)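 U2OS monolayers grown for 24 h, then infected with tissue-derived trypomastigotes of T. cruzi Y strain. Compounds were added 24 h after infection at 50 μM (single-point) or in dose-response, with 72 h exposure. Plates were fixed, stained and analysed by high-content imaging; activity was normalized to infected and non-infected controls. Means of at least two experiments; benznidazole as reference.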

[10] = Cytotoxicity against human 786-O cells assessed as inhibition of mitochondrial viability at 10 uM after 6 hrs by CMXRos staining based assay relative to control; type: cell-based, 786-0; settings: read-out: INH
How it was run: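 Mitochondrial toxicity monitored by MitoTracker Red CMXRos uptake and high-content imaging; compound at 10 μM, triplicate.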

Trypanosoma brucei [11] = assay: Potentiation of methotrexate-induced antitrypanosomal activity against Trypanosoma brucei Lister 427 bloodstream form at 10 uM after 72 hrs by resazurin dye-based assay; type: functional
Trypanosoma brucei [12] = assay: Antitrypanosomal activity against Trypanosoma brucei Lister 427 bloodstream form at 10 uM after 72 hrs by resazurin dye-based assay relative to control; type: functional
CYP2D6 = CYP2D6 (Homo sapiens, UniProt P10635); assay: Inhibition of human microsomal CYP2D6 expressed in baculovirus infected BTI-TN-5B1-4 cells at 10 uM incubated for 30 mins by luciferase assay relative to control; type: ADME
How it was run: (§2)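 CYP1A2, 2C9, 2C19, 2D6 and 3A4 in microsomes from baculovirus-infected insect cells, each with a P450-Glo luminogenic substrate. Inhibition read as loss of light; single-point at 10 μM, triplicate.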

CYP2C9 = CYP2C9 (Homo sapiens, UniProt P11712); assay: Inhibition of human microsomal CYP2C9 expressed in baculovirus infected BTI-TN-5B1-4 cells at 10 uM incubated for 30 mins by luciferase assay relative to control; type: ADME; how it was run: as §2
CYP1A2 = target: T3, CYP1A2 (Homo sapiens, UniProt P05177); assay: Inhibition of human microsomal CYP1A2 expressed in baculovirus infected BTI-TN-5B1-4 cells at 10 uM incubated for 30 mins by luciferase assay relative to control; type: ADME; how it was run: as §2
T3 sequence (P05177 whole entry): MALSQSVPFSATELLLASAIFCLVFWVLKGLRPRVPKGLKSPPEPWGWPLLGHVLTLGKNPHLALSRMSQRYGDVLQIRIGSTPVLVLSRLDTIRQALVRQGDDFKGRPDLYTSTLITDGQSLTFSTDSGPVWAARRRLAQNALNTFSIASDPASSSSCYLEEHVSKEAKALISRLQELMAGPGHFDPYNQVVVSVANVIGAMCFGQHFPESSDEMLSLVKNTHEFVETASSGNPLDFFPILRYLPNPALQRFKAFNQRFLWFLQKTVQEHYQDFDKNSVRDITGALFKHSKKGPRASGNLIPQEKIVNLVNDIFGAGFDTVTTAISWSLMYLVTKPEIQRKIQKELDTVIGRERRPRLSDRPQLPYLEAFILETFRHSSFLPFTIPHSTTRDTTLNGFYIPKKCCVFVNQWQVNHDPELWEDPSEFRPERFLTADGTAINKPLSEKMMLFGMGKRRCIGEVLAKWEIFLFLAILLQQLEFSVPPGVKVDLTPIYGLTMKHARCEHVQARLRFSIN

Trypanosoma brucei [13] = assay: Antitrypanosomal activity against Trypanosoma brucei Lister 427 bloodstream form assessed as parasite growth inhibition at 50 uM after 72 hrs by SYBR Green assay relative to control; type: functional; settings: for inhibition of growth at 50 µM: Lister 427, 72 h, read-out: GI
Leishmania infantum = assay: Antileishmanial activity against Leishmania infantum amastigote form assessed as parasite growth inhibition at 50 uM after 72 hrs by steady-Glo reagent based assay relative to control; type: functional; settings: for inhibition of growth at 50 µM: read-out: GI
How it was run: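 Intramacrophage L. infantum amastigotes in THP-1-derived macrophages, tested at 50 μM or in dose-response. Plates held 72 h at 37 °C, 5% CO2. Medium was replaced by PBS, macrophages lysed, and parasites read by Steady-Glo luminescence. High-content imaging gave host cell number, infection ratio (infected/total cells) and parasites per infected cell. Values are means of at least two independent experiments.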

hERG (KCNH2) = hERG (KCNH2) (Homo sapiens, UniProt Q12809); assay: Inhibition of human ERG at 10 uM incubated for 2 hrs by fluorescence polarisation assay relative to control
CYP3A4 = CYP3A4 (Homo sapiens, UniProt P08684); assay: Inhibition of human microsomal CYP3A4 expressed in baculovirus infected BTI-TN-5B1-4 cells at 10 uM incubated for 30 mins by luciferase assay relative to control; type: ADME; how it was run: as §2
CYP2C19 = CYP2C19 (Homo sapiens, UniProt P33261); assay: Inhibition of human microsomal CYP2C19 expressed in baculovirus infected BTI-TN-5B1-4 cells at 10 uM incubated for 30 mins by luciferase assay relative to control; type: ADME; how it was run: as §2
[14] = Cytotoxicity against human U2OS cells assessed as decrease in viable cells after 72 hrs by cell number count in anti-T. cruzi high content imaging assay; settings: U2OS cells
Trypanosoma cruzi [15] = assay: Antitrypanosomal activity against Trypanosoma cruzi amastigote form infected in human U2OS cells assessed as parasite growth inhibition after 72 hrs; type: functional, organism-based; how it was run: as §1
[16] = Selectivity index, ratio of CC50 for human U2OS cells to EC50 for Trypanosoma cruzi amastigote form; type: toxicity; settings: read-out: Ratio CC50/EC50
How it was run: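 Selectivity index = CC50 in the human host or cytotoxicity cell line divided by parasite EC50.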

Aurora kinase B, sequence (Q96GD4 whole entry): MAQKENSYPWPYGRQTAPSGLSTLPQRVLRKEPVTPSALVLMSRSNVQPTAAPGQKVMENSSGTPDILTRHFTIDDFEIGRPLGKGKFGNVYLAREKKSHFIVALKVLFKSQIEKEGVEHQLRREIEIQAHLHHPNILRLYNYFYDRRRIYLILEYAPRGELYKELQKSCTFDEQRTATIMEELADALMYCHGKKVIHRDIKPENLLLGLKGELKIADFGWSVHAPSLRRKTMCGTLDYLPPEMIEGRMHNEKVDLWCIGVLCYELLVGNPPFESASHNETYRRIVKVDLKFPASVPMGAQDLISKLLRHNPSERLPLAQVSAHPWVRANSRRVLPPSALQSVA
CYP2C9, sequence (P11712 whole entry): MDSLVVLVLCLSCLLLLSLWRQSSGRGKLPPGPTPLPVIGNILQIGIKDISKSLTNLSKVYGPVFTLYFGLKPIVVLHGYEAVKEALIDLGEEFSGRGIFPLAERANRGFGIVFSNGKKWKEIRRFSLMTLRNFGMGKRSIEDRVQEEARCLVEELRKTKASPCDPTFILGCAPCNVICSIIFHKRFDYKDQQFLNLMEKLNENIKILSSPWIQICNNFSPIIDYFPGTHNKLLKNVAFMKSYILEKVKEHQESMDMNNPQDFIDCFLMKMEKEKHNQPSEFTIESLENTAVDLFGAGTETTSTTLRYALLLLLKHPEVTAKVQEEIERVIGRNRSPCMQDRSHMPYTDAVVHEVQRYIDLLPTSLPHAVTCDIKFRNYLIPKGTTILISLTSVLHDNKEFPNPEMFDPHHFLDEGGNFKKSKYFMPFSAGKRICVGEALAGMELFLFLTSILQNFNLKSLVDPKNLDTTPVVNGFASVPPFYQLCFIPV
hERG (KCNH2), sequence (Q12809 whole entry): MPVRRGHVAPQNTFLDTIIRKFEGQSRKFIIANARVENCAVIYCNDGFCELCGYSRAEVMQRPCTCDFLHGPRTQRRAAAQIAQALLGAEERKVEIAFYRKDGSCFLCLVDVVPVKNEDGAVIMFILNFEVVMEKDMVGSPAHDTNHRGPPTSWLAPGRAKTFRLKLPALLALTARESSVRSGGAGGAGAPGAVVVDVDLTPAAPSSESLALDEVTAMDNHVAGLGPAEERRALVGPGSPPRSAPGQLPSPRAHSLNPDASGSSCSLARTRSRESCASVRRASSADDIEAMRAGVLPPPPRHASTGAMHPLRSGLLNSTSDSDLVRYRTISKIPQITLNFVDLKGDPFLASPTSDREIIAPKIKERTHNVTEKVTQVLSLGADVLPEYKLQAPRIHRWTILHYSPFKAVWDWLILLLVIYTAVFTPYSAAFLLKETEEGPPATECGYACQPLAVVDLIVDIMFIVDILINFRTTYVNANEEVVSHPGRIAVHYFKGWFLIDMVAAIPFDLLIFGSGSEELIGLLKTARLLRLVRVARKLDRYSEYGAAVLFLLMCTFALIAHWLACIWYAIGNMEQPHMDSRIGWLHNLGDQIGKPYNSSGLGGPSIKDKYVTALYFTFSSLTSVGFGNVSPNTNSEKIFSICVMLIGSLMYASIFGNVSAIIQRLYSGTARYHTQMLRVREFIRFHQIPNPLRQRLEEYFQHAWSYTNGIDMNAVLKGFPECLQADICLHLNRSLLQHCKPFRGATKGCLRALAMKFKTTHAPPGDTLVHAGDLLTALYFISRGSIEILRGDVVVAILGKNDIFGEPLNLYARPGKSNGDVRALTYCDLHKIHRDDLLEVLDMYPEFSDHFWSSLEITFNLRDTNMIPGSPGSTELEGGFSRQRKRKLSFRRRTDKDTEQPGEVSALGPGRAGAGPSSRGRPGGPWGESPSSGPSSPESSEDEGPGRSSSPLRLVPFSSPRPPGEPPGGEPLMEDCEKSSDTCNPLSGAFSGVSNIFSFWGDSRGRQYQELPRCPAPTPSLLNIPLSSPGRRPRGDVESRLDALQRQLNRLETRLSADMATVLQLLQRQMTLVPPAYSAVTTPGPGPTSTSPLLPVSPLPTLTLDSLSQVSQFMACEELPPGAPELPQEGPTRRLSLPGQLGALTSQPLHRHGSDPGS
CYP3A4, sequence (P08684 whole entry): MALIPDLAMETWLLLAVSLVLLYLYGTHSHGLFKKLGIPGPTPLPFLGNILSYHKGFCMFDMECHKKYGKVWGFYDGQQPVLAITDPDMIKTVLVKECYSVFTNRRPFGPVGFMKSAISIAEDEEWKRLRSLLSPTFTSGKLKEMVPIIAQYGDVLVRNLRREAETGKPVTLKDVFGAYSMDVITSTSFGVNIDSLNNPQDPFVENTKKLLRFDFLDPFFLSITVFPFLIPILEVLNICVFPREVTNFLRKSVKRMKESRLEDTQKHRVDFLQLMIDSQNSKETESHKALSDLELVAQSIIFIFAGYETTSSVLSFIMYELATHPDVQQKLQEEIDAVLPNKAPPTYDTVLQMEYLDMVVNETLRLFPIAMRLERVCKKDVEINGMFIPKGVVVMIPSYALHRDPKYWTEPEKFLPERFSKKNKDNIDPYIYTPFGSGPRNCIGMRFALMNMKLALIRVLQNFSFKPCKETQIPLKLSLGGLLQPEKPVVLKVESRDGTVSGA
CYP2C19, sequence (P33261 whole entry): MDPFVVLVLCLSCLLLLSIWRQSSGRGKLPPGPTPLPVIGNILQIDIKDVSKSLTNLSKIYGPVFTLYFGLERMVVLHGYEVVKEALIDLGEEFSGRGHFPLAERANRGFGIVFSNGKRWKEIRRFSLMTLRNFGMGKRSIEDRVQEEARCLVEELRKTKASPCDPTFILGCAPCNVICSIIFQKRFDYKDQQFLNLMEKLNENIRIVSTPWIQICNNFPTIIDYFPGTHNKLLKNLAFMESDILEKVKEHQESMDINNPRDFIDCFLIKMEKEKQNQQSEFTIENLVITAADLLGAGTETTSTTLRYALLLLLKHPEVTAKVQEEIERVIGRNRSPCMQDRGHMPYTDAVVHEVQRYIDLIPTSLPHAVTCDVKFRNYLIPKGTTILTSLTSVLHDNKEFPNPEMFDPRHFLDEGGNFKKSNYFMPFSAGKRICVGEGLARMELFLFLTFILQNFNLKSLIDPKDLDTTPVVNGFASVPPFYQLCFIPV
CYP2D6, sequence (P10635 whole entry): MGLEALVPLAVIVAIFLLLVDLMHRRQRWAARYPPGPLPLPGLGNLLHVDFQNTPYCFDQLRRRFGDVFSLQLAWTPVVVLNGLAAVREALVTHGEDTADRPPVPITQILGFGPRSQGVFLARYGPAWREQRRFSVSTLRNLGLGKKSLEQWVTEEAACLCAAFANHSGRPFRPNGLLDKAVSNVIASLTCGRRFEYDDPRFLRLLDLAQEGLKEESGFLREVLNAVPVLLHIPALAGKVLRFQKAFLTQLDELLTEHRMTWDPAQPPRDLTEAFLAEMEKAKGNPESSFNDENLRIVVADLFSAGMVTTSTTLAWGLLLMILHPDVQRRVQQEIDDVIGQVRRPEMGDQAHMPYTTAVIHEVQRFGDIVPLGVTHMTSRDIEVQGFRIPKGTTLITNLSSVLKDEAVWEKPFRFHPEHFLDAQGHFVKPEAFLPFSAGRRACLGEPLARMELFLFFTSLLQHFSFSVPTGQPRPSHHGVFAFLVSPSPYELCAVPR

Structure (SMILES)	inhibition [1]	cell growth (% of control) at 48 h, 10 µM [2]	inhibition at 0.75 h, 10 µM (Aurora kinase B)	Activity (Trypanosoma brucei [3])	inhibition [4]	viability at 72 h, 50 µM [5]	cell growth (% of control) at 48 h, 10 µM [7]	viability at 72 h, 100 µM [8]	inhibition of growth at 50 µM (Trypanosoma cruzi [9])	cytotoxicity at 6 h, 10 µM [10]	PF (Trypanosoma brucei [11])	Activity (Trypanosoma brucei [12])	inhibition at 0.5 h, 10 µM (CYP2D6)	inhibition at 0.5 h, 10 µM (CYP2C9)	inhibition at 0.5 h, 10 µM (CYP1A2)	inhibition of growth at 50 µM (Trypanosoma brucei [13])	inhibition of growth at 50 µM (Leishmania infantum)	inhibition at 2 h, 10 µM (hERG (KCNH2))	inhibition at 0.5 h, 10 µM (CYP3A4)	inhibition at 0.5 h, 10 µM (CYP2C19)	further results
NC(=S)N/N=C/c1ccc2ncccc2c1	11.2%	145%	0.46%	91.17%	12.2%	72.5%	143%	63.7%	53.8%	-6.48%	3.25	3.83%	2.28%	3.32%	25.2%	84.2%	36%	-13.2%	-13.5%	-34.6%	pEC50 (Trypanosoma brucei [6]): 4.46
NC(=S)N/N=C/c1ccc(-c2ccccc2)cc1	inactive	138%	-35.7%	80.67%	3.57%	116%	104%	46.4%	95.2%	16.1%	1.85	19.33%	26.8%	98.4%	76.6%	–	–	38.5%	-16.1%	32.1%	CC50 at 72 h [14]: > 44 µM; pEC50 (Trypanosoma cruzi [15]): 5.38; growth inhibition (GI) (Trypanosoma brucei [13]): inactive; growth inhibition (GI) (Leishmania infantum): inactive; selectivity ratio [16]: > 1
NC(=S)N/N=C/c1ccccc1O	13.7%	117%	6.53%	62.5%	7.6%	58%	108%	54.7%	86.1%	-1.49%	1.49	17.83%	-18.9%	-6.44%	18.6%	97.9%	24.1%	4.46%	-4.38%	-20.6%	pEC50 (Trypanosoma brucei [6]): 4.50
N/C(S)=N/N=C/c1ccc(Cl)c(Cl)c1	inactive	100%	-9.56%	84%	9.38%	101%	107%	56.4%	23.1%	5.87%	1.36	37.33%	27.3%	24.3%	76.8%	–	17.6%	-9.32%	-10.6%	-14.9%	growth inhibition (GI) (Trypanosoma brucei [13]): inactive
COc1cc(/C=N/NC(N)=S)cc(OC)c1OC	2.13%	140%	-17.7%	51.67%	7.53%	65.5%	111%	40.2%	–	4.79%	1.92	2.67%	-21%	-6.01%	15.1%	0.21%	7.19%	-1.36%	-30.2%	-28.1%	growth inhibition (GI) (Trypanosoma cruzi [9]): inactive
N/C(S)=N/N=C/c1ccc([N+](=O)[O-])cc1	3.76%	128%	-9.68%	36.33%	7.99%	85.6%	122%	75.6%	40.1%	0.08%	1.12	8.17%	-16.9%	-3.66%	11.6%	–	19%	4.43%	8.17%	-38.4%	growth inhibition (GI) (Trypanosoma brucei [13]): inactive
